The values that follow come from ChEMBL document CHEMBL3044977, “Synthesis and fungicidal activity of enantiomerically pure (R)- and (S)-silicon-containing azole fungicides” (Bioorg Med Chem, 2004).

A value given as a limit tells only on which side of the number the result lay.

Experiment [1] concerns Pyricularia oryzae. Nature of the experiment: Antifungal activity against Magnaporthe oryzae infected compound pre-treated rice seedlings through submerged application assessed as concentration required to prevent rice blast disease development measured per 10 acres after 7 days under greenhouse condition. The class given is functional.
Experiment [2] concerns Pyricularia oryzae. In words: Fungicidal activity against Magnaporthe oryzae assessed as inhibition of mycelial growth after 24 to 48 hr by agar dilution method. The class given is functional, organism-based. In a few lines: (§1)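 Agar dilution on potato dextrose agar. Test compounds were serially diluted in DMSO containing 10% Tween 20, and 0.1 mL of each dilution went into a petri dish with 10 mL of agar medium, which was then solidified. IC50 was taken as the concentration giving 50% inhibition.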

Experiment [3] relates to Rhizoctonia solani. Nature of the experiment: Fungicidal activity against Rhizoctonia solani assessed as inhibition of mycelial growth after 24 to 48 hr by agar dilution method. The class given is functional, organism-based. In a few lines:
as §1
(In general: Agar dilution tests growth on a series of plates holding different concentrations.)

Experiment [4] deals with Rhizoctonia solani. Nature of the experiment: Antifungal activity against Rhizoctonia solani infected compound pre-treated rice seedlings through submerged application assessed as concentration required to prevent rice sheath blight disease development measured per 10 acres after 7 days under greenhouse condition. The class given is functional.

`C[Si](C)(C)C[C@@](O)(Cn1cncn1)c1ccc(F)cc1`: the Activity in experiment [1] and in experiment [4] was >100 g in each case. Further, the IC50 came out at 33.5 ppm in experiment [2] and 0.54 ppm in experiment [3].

With `C[Si](C)(C)C[C@](O)(Cn1cncn1)c1ccc(F)cc1`, the values for the Activity in experiment [1] and in experiment [4] were 100 g and 25 g, respectively. Also, the IC50 in experiment [2] turned out to be 0.95 ppm; in experiment [3], 0.016 ppm.

Consider `C[Si](C)(C)CC(O)(Cn1cncn1)c1ccc(F)cc1` (racemic) [SIMECONAZOLE], for which the Activity in experiment [1] was 100 g; in experiment [4], 25 g. Also, the IC50 in experiment [2] turned out to be 1.25 ppm; in experiment [3], 0.042 ppm.
